A selection: hits, their analogues and other compounds. The true share with any hit is near 3%.
S100A4 MyoIIA: inhibitors of human S100A4 binding to myosin IIA peptide | P26447 | S100A4/TAMRA-MyoIIA peptide fluorescence polarization | inhibition, % at 10.7 µM | hit rate 0.14% among 360,000 | AID 652163;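 active means mean inhibition of at least 70% across replicates, with every replicate also reaching that level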
Target sequence (P26447 whole entry, looked up): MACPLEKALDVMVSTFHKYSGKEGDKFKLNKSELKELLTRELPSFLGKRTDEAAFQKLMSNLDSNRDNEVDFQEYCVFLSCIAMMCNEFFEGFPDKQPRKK
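System – human S100A4 monomer protein, biochemical binding assay · Buffer or medium – Calcium-containing HEPES buffer, pH 7.2 · Timing – 5 min between mix addition and reading · Also added – TAMRA-labelled myosin IIA heavy-chain peptide probe, 5 nM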
SIRT5 block: inhibitors of human sirtuin-5 desuccinylase. inhibition, % at 15 µM. Purified SirT5, succinyl-peptide AMC, trypsin-coupled fluorescence. hit rate 1.1% among 330,000. Q9NXA8; in the data active means inhibition above about 15%
Target sequence (Q9NXA8 whole entry, looked up): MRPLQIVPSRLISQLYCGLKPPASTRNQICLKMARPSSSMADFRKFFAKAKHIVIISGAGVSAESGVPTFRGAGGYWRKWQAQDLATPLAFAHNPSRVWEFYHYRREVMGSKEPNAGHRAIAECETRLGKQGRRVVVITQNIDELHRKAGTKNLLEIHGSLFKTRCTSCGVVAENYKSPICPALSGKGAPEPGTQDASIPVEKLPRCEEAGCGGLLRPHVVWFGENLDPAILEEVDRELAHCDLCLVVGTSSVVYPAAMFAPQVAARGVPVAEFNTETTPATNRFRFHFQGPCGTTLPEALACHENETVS
Statin myotox sup: suppression of simvastatin myotoxicity. C2C12 myotubes + simvastatin, ATP luminescence, 48 h; scaled: DMSO 0, geranylgeraniol control 100. hit rate 0.78% among 330,000. AID 602340. rescue of ATP level, % at 7.49 µM;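 active means mean ATP rescue above about 67%, or every replicate alone reaching that limit, limit read from the data, passing the limit was not always enough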;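 further: myotubes were challenged with 10 µM simvastatin during compound exposure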
Cneo AK release: Cryptococcus neoformans lysis via adenylate kinase release | C. neoformans lysis, adenylate kinase release luminescence, 4 h; normalised: neutral wells 0, clomiphene wells 100 | lysis activity, % at 15 µM | hit rate 0.2% among 360,000 | AID 651654;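 active means mean lysis activity across replicates of at least 80%, whatever share of replicates individually reach that level; inactive means mean lysis activity below 80%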
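read-out = cell lysis signal | test system = log-phase Cryptococcus neoformans yeast cells | input = cells at 5 × 10^6 per mL | medium = fresh YPD growth medium | signal = luminescent adenylate kinase detection reagent | timing = 4 h at 37 °C static, read 1 h later | dosing = single dose | controls = Clomiphene as positive lysis control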
rRNA inh HTS: selective bacterial rRNA inhibition in E. coli; AID 720706; E. coli WT GFP vs humanized-ribosome RFP mutants, fluorescence, 24 h; active compounds read low; DMSO median 0, no signal -100; hit rate 1.6% among 350,000; GFP signal change (wild-type ribosome), % (test concentration not listed);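 active means significant combined selectivity score with lowered wild-type GFP, culture density cut under 30%, mutant RFP and density less affected; inactive means any of these conditions unmet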
PGC1a acetyl inh: modulators of PGC1a acetylation; U2OS PGC1a acetylation, AlphaScreen anti-acetyl-lysine; with virally co-expressed GCN5 acetyltransferase; AID 651687; inhibition, % at 15.6 µM; hit rate 0.17% among 350,000;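 active means every replicate shows inhibition of at least 40%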;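 further: 0% = neutral control wells and 100% = positive control wells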
* marks the source's active call; other numbers are inactive results; ! = not confirmed by another sample.

For CCCNC(=O)[C@@H]1[C@@H](CO)[C@@H]2Cn3c(ccc(-c4ccc(F)cc4)c3=O)[C@@H]2N1CC1CC1 the results were S100A4 MyoIIA 10.4, SIRT5 block 0.6, Statin myotox sup -8.4, Cneo AK release -3.9 and rRNA inh HTS -5.5.
For C[C@H]1CN([C@@H](C)CO)C(=O)c2cc(NC(=O)Nc3ccc(F)cc3)ccc2O[C@H]1CN(C)Cc1ccc(C(=O)O)cc1 the results were S100A4 MyoIIA -7.4, SIRT5 block -3.4, Statin myotox sup 4.3, Cneo AK release -0.2, rRNA inh HTS -1.6 and PGC1a acetyl inh 4.6.
CC1(C)C(c2ccc(Cl)cc2)=[N+]([O-])C2(CCCC/C2=N\O)N1O (centres undefined) was read as Statin myotox sup 116.3*, Cneo AK release 1.9 and PGC1a acetyl inh -14.9.
Screening CO[C@@H]1CN(C)C(=O)c2ccc(NC(=O)C3CCOCC3)cc2OC[C@@H](C)N(C(C)=O)C[C@H]1C returned S100A4 MyoIIA -12.3, Statin myotox sup -12.1, Cneo AK release 0.9, rRNA inh HTS 1.7 and PGC1a acetyl inh -1.3.
`CCS(=O)(=O)Nc1ccc2c(c1)C(=O)N(C)C[C@H](OC)[C@H](C)CN(Cc1nccs1)[C@@H](C)CO2` gave S100A4 MyoIIA 16.9, SIRT5 block -2.4, Statin myotox sup 8.3, Cneo AK release 6.1, rRNA inh HTS -0.3 and PGC1a acetyl inh -0.1.
`O=C1N2CCCc3cccc(c32)C12Nc1ccccc1S2` (centres undefined) gave Statin myotox sup 152.5*, Cneo AK release 8.7 and PGC1a acetyl inh -3.6.
`CC(C)NC(=O)Nc1ccc2c(c1)C(=O)N([C@H](C)CO)C[C@H](C)[C@H](CN(C)C)OCCCC[C@H](C)O2` gave S100A4 MyoIIA -9.4, SIRT5 block 6.3, Cneo AK release 0.1, rRNA inh HTS 2.5 and PGC1a acetyl inh -2.2.
`OCC1OC(n2ccc3c(NO)ncnc32)C(O)C1O` (centres undefined) gave S100A4 MyoIIA 31.9, SIRT5 block -4.6 and rRNA inh HTS -1.8.
COc1ccccc1-c1ccc([C@H]2[C@@H](C#N)N(C(=O)C3CCOCC3)[C@H]2CO)cc1 was read as S100A4 MyoIIA -7.2, SIRT5 block -4.8, Statin myotox sup -2.8, Cneo AK release -0.7, rRNA inh HTS 3.8 and PGC1a acetyl inh 2.6.
`C[C@H]1CN([C@@H](C)CO)S(=O)(=O)c2ccc(C#CC(C)(C)O)cc2O[C@H]1CN(C)Cc1ccc(-c2ccccc2)cc1` gave S100A4 MyoIIA -0.5, SIRT5 block 23.3*, Statin myotox sup -53.2, Cneo AK release 2.6, rRNA inh HTS -3.0 and PGC1a acetyl inh -8.7.
`CCOc1ccc(OCc2ccc(C(=O)N3CCCCC3)o2)cc1` gave S100A4 MyoIIA -1.5, SIRT5 block 2.2, Statin myotox sup -4.0, Cneo AK release 13.6, rRNA inh HTS -18.3 and PGC1a acetyl inh -0.1.
Screening COc1cc(C2C3=C(CC(C)(C)CC3=O)NC3=C2C(=O)c2ccccc23)ccc1O (centres undefined) returned S100A4 MyoIIA 1.7, SIRT5 block 0.4, Statin myotox sup 6.4, Cneo AK release 2.9, rRNA inh HTS -31.2* and PGC1a acetyl inh -1.6.
Screening CCc1cc2c(=O)c(-c3nc4ccccc4n3C)coc2c(CN2CCCCC2)c1O returned S100A4 MyoIIA -4.4, SIRT5 block 33.7*, Statin myotox sup -3.4, Cneo AK release 1.9, rRNA inh HTS 16.6 and PGC1a acetyl inh 1.6.
For COc1ccc(CCNC(=O)[C@H](C)NC(=O)N2CCn3c2nc2ccccc23)cc1OC the results were S100A4 MyoIIA 3.2, SIRT5 block 29.5*, Statin myotox sup -2.9, Cneo AK release 6.4, rRNA inh HTS 4.2 and PGC1a acetyl inh -2.6.
`CC(C)C1C(=O)N(Cc2cn(Cc3ccco3)nn2)CCS(=O)(=O)N1Cc1ccc(-c2ccc(F)cc2)cc1` (centres undefined) gave S100A4 MyoIIA 19.0, SIRT5 block 24.9*, Statin myotox sup 15.8, Cneo AK release 1.9 and rRNA inh HTS 4.2.
Screening C[C@H]1CCCCO[C@H](CN(C)C(=O)c2ccccc2)[C@@H](C)CN([C@@H](C)CO)C(=O)c2cc(NC(=O)CCC(F)(F)F)ccc2O1 returned S100A4 MyoIIA 31.9, SIRT5 block -2.4, Cneo AK release -8.3, rRNA inh HTS -1.1 and PGC1a acetyl inh 2.0.
Screening O=S(=O)(N[C@@H]1CC[C@H](CCn2cc(-c3cccnc3)nn2)O[C@H]1CO)c1ccccc1 returned S100A4 MyoIIA -2.8, SIRT5 block 8.5, Statin myotox sup 7.9, Cneo AK release -3.0, rRNA inh HTS 5.6 and PGC1a acetyl inh -4.1.
Cc1ccc(NC(C)C(=O)N/N=C/c2ccc([N+](=O)[O-])s2)cc1 (centres undefined) was read as S100A4 MyoIIA -1.6, SIRT5 block -2.8, Statin myotox sup -4.2, Cneo AK release -4.2, rRNA inh HTS -21.7* and PGC1a acetyl inh 3.9.
For Cc1ccc(-c2ccccc2[C@@H]2C[C@H]3CN(C)C(=O)[C@]34CCCN24)o1 the results were S100A4 MyoIIA 6.3, Statin myotox sup 103.2*, Cneo AK release 0.6, rRNA inh HTS 11.8 and PGC1a acetyl inh -0.1.
COC(=O)C[C@@H]1CC[C@@H]2[C@@H](COc3ccc(NC(=O)c4ccccc4)cc3C(=O)N2C)O1 was read as S100A4 MyoIIA -1.9, SIRT5 block 0.4, Statin myotox sup 6.4, Cneo AK release -14.1, rRNA inh HTS 1.2 and PGC1a acetyl inh 3.6.
Screening COc1cccc(CN2C[C@@H]3N[C@H](C2)C3c2ccc(-c3ccccc3C)cc2)c1 (some centres undefined) returned rRNA inh HTS -54.1 and PGC1a acetyl inh -21.7.
CN(C)S(=O)(=O)c1cccc(NS(=O)(=O)c2ccc(Cl)s2)c1 was read as S100A4 MyoIIA 0.9, SIRT5 block 5.1 and rRNA inh HTS -23.0.
`Cc1ccc(S(=O)(=O)Nc2ccc3c(c2)C(=O)N([C@H](C)CO)C[C@H](C)[C@H](CN(C)Cc2ccc(-c4ccccc4)cc2)O3)cc1` gave S100A4 MyoIIA 8.2, SIRT5 block 13.7, Statin myotox sup 31.3, Cneo AK release -0.7, rRNA inh HTS 2.9 and PGC1a acetyl inh -8.8.
`Nc1ncnc2nc(SCC(=O)N3CCN(c4ccccc4)CC3)[nH]c12` gave Statin myotox sup -9.4, Cneo AK release -2.9 and PGC1a acetyl inh -18.0.
Cc1c(CCOC(=O)C23CC4CC(CC(C)(C4)C2)C3)sc[n+]1Cc1ccccc1 was read as Statin myotox sup -66.5, Cneo AK release -2.7 and PGC1a acetyl inh 4.8.
For Cc1ccc(OCCn2c(=S)[nH]c3ccccc32)c(C(C)C)c1 the results were S100A4 MyoIIA -3.7, SIRT5 block 0.6, Statin myotox sup 19.4, Cneo AK release 96.6*, rRNA inh HTS -30.7 and PGC1a acetyl inh -7.9.
